In ChEMBL document CHEMBL3352534, “A prodrug strategy for the oral delivery of a poorly soluble HCV NS5B thumb pocket 1 polymerase inhibitor using self-emulsifying drug delivery systems (SEDDS)” (Bioorg Med Chem Lett, 2015):
≈ marks a conversion by molar mass, not a printed value.

Columns and labels:
Rattus norvegicus [1] = experiment: Cmax in rat plasma assessed as (E)-3-(4-(1-(2-(5-chloropyrimidin-2-yl)-3-cyclopentyl-1-methyl-1H-indole-6-carboxamido)cyclobutanecarboxamido)-2-ethoxyphenyl)acrylic acid at 10 mg/kg, po using 10.6% PEG400, 5.4% Cremophor EL, 2.6% Labrasol, 1.4% Capmul MCM in water (80%) vehicle; format: ADME, organism-based; parameters: dose 10 mg/kg, route oral; settings: in vivo
How it was run: (§1)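 Fasted rats were given a single 10 mg/kg oral dose, with n = 3 per dose and route. Plasma was extracted by solid-phase extraction. Analysis used HPLC with diode-array UV (200–400 nm, peak height at best S/N) or LC/MS. Calibration standards were made in blank plasma, with LOQ 7–14 ng/mL. Parameters came from noncompartmental analysis.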

Liver microsome [2] = experiment: Prodrug conversion in human liver microsomes assessed as half life
Rattus norvegicus [3] = experiment: AUC in rat plasma assessed as (E)-3-(4-(1-(2-(5-chloropyrimidin-2-yl)-3-cyclopentyl-1-methyl-1H-indole-6-carboxamido)cyclobutanecarboxamido)-2-ethoxyphenyl)acrylic acid at 10 mg/kg, po using 10.6% PEG400, 5.4% Cremophor EL, 2.6% Labrasol, 1.4% Capmul MCM in water (80%) vehicle; format: ADME, organism-based; parameters: dose 10 mg/kg, route oral; settings: in vivo; how it was run: as §1
Rattus norvegicus [4] = experiment: (§2) AUC in rat plasma at 10 mg/kg, po using 10.6% PEG400, 5.4% Cremophor EL, 2.6% Labrasol, 1.4% Capmul MCM in water (80%) vehicle; format: ADME, organism-based; parameters: dose 10 mg/kg, route oral; settings: in vivo, BLD = below limit of detection; how it was run: as §1
[5] = Dissociation constant, pKa of the compound; format: physicochemical
Rattus norvegicus [6] = experiment: (§3) Cmax in rat plasma at 10 mg/kg, po using 10.6% PEG400, 5.4% Cremophor EL, 2.6% Labrasol, 1.4% Capmul MCM in water (80%) vehicle; format: ADME, organism-based; parameters: dose 10 mg/kg, route oral; settings: in vivo, BLD = below limit of detection; how it was run: as §1
Liver microsome [7] = experiment: Prodrug conversion in rat liver microsomes assessed as half life
[8] = Prodrug solubility in Labrasol; format: ADME
[9] = Prodrug solubility in solutol; format: ADME
[10] = Prodrug solubility in capmul; format: ADME
[11] = Prodrug conversion in simulated gastric fluid assessed as half life; format: ADME; settings: simulated gi fluid
How it was run: (§4)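 Incubations used 2 µM compound at 37 °C in either SGF (0.2% NaCl/HCl, pH 1.2, pepsin 3.2 mg/mL) or SIF (KH2PO4/NaOH, pH 7.5, pancreatin 10 mg/mL). Samples were quenched 1:2 with acetonitrile/methanol 1:1 and analysed by HPLC. t1/2 = 0.693/first-order disappearance rate.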

Intestine = experiment: Prodrug conversion in rat intestinal microsomes assessed as half life
[12] = Prodrug conversion in human intestinal microsomes assessed as half life
[13] = Prodrug conversion in simulated intestinal fluid assessed as half life; format: ADME; settings: simulated gi fluid; how it was run: as §4
Plasma [14] = experiment: Prodrug conversion in human plasma assessed as half life
Plasma [15] = experiment: Prodrug conversion in rat plasma assessed as half life; format: ADME, cell-free
How it was run: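 Rat plasma (from centrifuged whole blood) was incubated with 2 µM compound at 37 °C. Samples were quenched 1:3 with acetonitrile/methanol 1:1, centrifuged and analysed by HPLC-PDA. Half-life was taken as 0.693/first-order rate of loss of the starting compound.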

Rattus norvegicus [16] = experiment: AUC in rat plasma assessed as (E)-3-(4-(1-(2-(5-chloropyrimidin-2-yl)-3-cyclopentyl-1-methyl-1H-indole-6-carboxamido)cyclobutanecarboxamido)-2-ethoxyphenyl)acrylic acid at 10 mg/kg, po using 0.5% Methyl cellulose, 0.3% Tween-80, 1% N-methylpyrrolidone in water vehicle; format: ADME, organism-based; parameters: dose 10 mg/kg, route oral; settings: in vivo; how it was run: as §1
[17] = (§5) AUC in rat plasma at 10 mg/kg, po using 0.5% Methyl cellulose, 0.3% Tween-80, 1% N-methylpyrrolidone in water vehicle; format: ADME, organism-based; parameters: dose 10 mg/kg, route oral; settings: plasma; how it was run: as §1
[18] = Solubility of the compound at pH 6.8; format: physicochemical; settings: buffer
Rattus norvegicus [19] = experiment: Cmax in rat plasma assessed as (E)-3-(4-(1-(2-(5-chloropyrimidin-2-yl)-3-cyclopentyl-1-methyl-1H-indole-6-carboxamido)cyclobutanecarboxamido)-2-ethoxyphenyl)acrylic acid at 10 mg/kg, po using 0.5% Methyl cellulose, 0.3% Tween-80, 1% N-methylpyrrolidone in water vehicle; format: ADME, organism-based; parameters: dose 10 mg/kg, route oral; settings: in vivo; how it was run: as §1
[20] = (§6) Cmax in rat plasma at 10 mg/kg, po using 0.5% Methyl cellulose, 0.3% Tween-80, 1% N-methylpyrrolidone in water vehicle; format: ADME, organism-based; parameters: dose 10 mg/kg, route oral; settings: plasma; how it was run: as §1
[21] = as §2; format: ADME, organism-based; parameters: dose 10 mg/kg, route oral; settings: plasma; how it was run: as §1
[22] = as §3; format: ADME, organism-based; parameters: dose 10 mg/kg, route oral; settings: plasma; how it was run: as §1
Rattus norvegicus [23] = experiment: as §5; format: ADME, organism-based; parameters: dose 10 mg/kg, route oral; settings: in vivo, BLD = below limit of detection; how it was run: as §1
Rattus norvegicus [24] = experiment: as §6; format: ADME, organism-based; parameters: dose 10 mg/kg, route oral; settings: in vivo, BLD = below limit of detection; how it was run: as §1
[25] = Prodrug solubility in PEG400; format: ADME

SMILES | Cmax (Rattus norvegicus [1]) | t1/2 (Liver microsome [2]) | AUC (Rattus norvegicus [3]) | AUC (Rattus norvegicus [4]) | pKa [5] | Cmax (Rattus norvegicus [6]) | t1/2 (Liver microsome [7]) | solubility [8] | solubility [9] | solubility [10] | t1/2 [11] | t1/2 (Intestine) | t1/2 [12] | t1/2 [13] | t1/2 (Plasma [14]) | t1/2 (Plasma [15]) | solubility [25] | other results
CCOc1cc(NC(=O)C2(NC(=O)c3ccc4c(C5CCCC5)c(-c5ncc(Cl)cn5)n(C)c4c3)CCC2)ccc1/C=C/C(=O)OCCN1CCN(C)CC1 | 1200 nM | 111 min | 7.9 µM·h | BLD | 7.7 | BLD | 13 min | < 100 mg/mL | < 100 mg/mL | – | – | – | – | – | – | – | – | –
CCOc1cc(NC(=O)C2(NC(=O)c3ccc4c(C5CCCC5)c(-c5ncc(Cl)cn5)n(C)c4c3)CCC2)ccc1/C=C/C(=O)OCC(=O)N1CCOCC1 | 4000 nM | 48 min | 19.3 µM·h | BLD | – | BLD | 44 min | < 30 mg/mL | < 15 mg/mL | < 15 mg/mL | 51 min | 76 min | 205 min | 190 min | > 300 min | 110 min | – | –
CCOc1cc(NC(=O)C2(NC(=O)c3ccc4c(C5CCCC5)c(-c5ncc(Cl)cn5)n(C)c4c3)CCC2)ccc1/C=C/C(=O)OCOP(=O)(O)O | – | 10 min | – | – | – | – | 9 min | – | – | – | 78 min | 5 min | 28 min | – | – | – | – | AUC (Rattus norvegicus [16]): 14.5 µM·h; AUC [17]: 0.09 µM·h; solubility [18]: 140 µg/mL (≈ 0.186 mM); Cmax (Rattus norvegicus [19]): 4200 nM; Cmax [20]: 50 nM
CCOc1cc(NC(=O)C2(NC(=O)c3ccc4c(C5CCCC5)c(-c5ncc(Cl)cn5)n(C)c4c3)CCC2)ccc1/C=C/C(=O)OCCN1CCCC1 | 1100 nM | – | 6.5 µM·h | BLD | 7.7 | BLD | – | < 60 mg/mL | < 100 mg/mL | < 60 mg/mL | – | – | – | – | – | – | – | –
CCOc1cc(NC(=O)C2(NC(=O)c3ccc4c(C5CCCC5)c(-c5ncc(Cl)cn5)n(C)c4c3)CCC2)ccc1/C=C/C(=O)OCCN1CCOCC1 | 7200 nM | 55 min | 35.2 µM·h | – | 5.7 | – | 35 min | < 60 mg/mL | < 60 mg/mL | < 30 mg/mL | 20 min | 210 min | 910 min | 257 min | > 300 min | 96 min | – | AUC [21]: 0.2 µM·h; Cmax [22]: 70 nM
CCOc1cc(NC(=O)C2(NC(=O)c3ccc4c(C5CCCC5)c(-c5ncc(Cl)cn5)n(C)c4c3)CCC2)ccc1/C=C/C(=O)OCC(=O)N1CCN(C)CC1 | 260 nM | 21 min | 1.5 µM·h | BLD | 6.6 | BLD | 9 min | < 100 mg/mL | < 100 mg/mL | < 100 mg/mL | – | – | – | – | – | – | – | –
CCOc1cc(NC(=O)C2(NC(=O)c3ccc4c(C5CCCC5)c(-c5ncc(Cl)cn5)n(C)c4c3)CCC2)ccc1/C=C/C(=O)OCCN(C)C | 1600 nM | 90 min | 10.1 µM·h | BLD | 7.7 | BLD | 19 min | < 100 mg/mL | < 100 mg/mL | < 100 mg/mL | 109 min | 88 min | > 300 min | 396 min | > 300 min | 84 min | – | –
CCOc1cc(NC(=O)C2(NC(=O)c3ccc4c(C5CCCC5)c(-c5ncc(Cl)cn5)n(C)c4c3)CCC2)ccc1/C=C/C(=O)OCOP(=O)(O)OC(C)(C)C | – | 89 min | – | – | – | – | 8 min | – | – | – | – | – | – | – | – | – | – | AUC (Rattus norvegicus [16]): 0.49 µM·h; AUC (Rattus norvegicus [23]): BLD; solubility [18]: 781 µg/mL (≈ 0.966 mM); Cmax (Rattus norvegicus [19]): 80 nM; Cmax (Rattus norvegicus [24]): BLD
CCOc1cc(NC(=O)C2(NC(=O)c3ccc4c(C5CCCC5)c(-c5ncc(Cl)cn5)n(C)c4c3)CCC2)ccc1/C=C/C(=O)OCC(N)=O | 4400 nM | 59 min | 16.7 µM·h | – | – | – | 23 min | > 200 mg/mL | 200 mg/mL (≈ 286 mM) | < 200 mg/mL | 36 min | – | – | – | – | – | > 200 mg/mL | AUC [21]: 0.13 µM·h; Cmax [22]: 40 nM
CCOc1cc(NC(=O)C2(NC(=O)c3ccc4c(C5CCCC5)c(-c5ncc(Cl)cn5)n(C)c4c3)CCC2)ccc1/C=C/C(=O)OCC(=O)N(C)C(C)C | – | 39 min | – | – | – | – | 16 min | < 200 mg/mL | < 200 mg/mL | < 200 mg/mL | – | – | – | – | – | – | > 200 mg/mL | –
CCOc1cc(NC(=O)C2(NC(=O)c3ccc4c(C5CCCC5)c(-c5ncc(Cl)cn5)n(C)c4c3)CCC2)ccc1/C=C/C(=O)OC | 5200 nM | 764 min | 30.7 µM·h | – | – | – | 98 min | – | – | – | 150 min | 109 min | 544 min | 412 min | > 300 min | > 300 min | – | AUC (Rattus norvegicus [16]): 5.7 µM·h; AUC [17]: 0.07 µM·h; AUC [21]: 2.6 µM·h; Cmax (Rattus norvegicus [19]): 510 nM; Cmax [22]: 840 nM; Cmax [20]: 10 nM
CCCN(C)C(=O)COC(=O)/C=C/c1ccc(NC(=O)C2(NC(=O)c3ccc4c(C5CCCC5)c(-c5ncc(Cl)cn5)n(C)c4c3)CCC2)cc1OCC | – | 19 min | – | – | – | – | 19 min | < 200 mg/mL | < 200 mg/mL | < 200 mg/mL | – | – | – | – | – | – | < 200 mg/mL | –
CCOc1cc(NC(=O)C2(NC(=O)c3ccc4c(C5CCCC5)c(-c5ncc(Cl)cn5)n(C)c4c3)CCC2)ccc1/C=C/C(=O)OCC(=O)NC | – | 34 min | – | – | – | – | 30 min | 200 mg/mL (≈ 280 mM) | < 200 mg/mL | < 200 mg/mL | – | – | – | – | – | – | > 200 mg/mL | –
